Experiments:
HeLa = experiment: Cytotoxicity against human HeLa cells after 72 hrs by alamar blue assay
[1] = molecular target: T1, Nuclear receptor subfamily 1 group I member 2 (Homo sapiens, UniProt O75469); experiment: Activation of human PXR expressed in human HepG2 cells at 2 uM by luciferase reporter gene assay relative to rifampin; type: cell-based; conditions: hepg2, 2 µM
T1 sequence (O75469 whole entry): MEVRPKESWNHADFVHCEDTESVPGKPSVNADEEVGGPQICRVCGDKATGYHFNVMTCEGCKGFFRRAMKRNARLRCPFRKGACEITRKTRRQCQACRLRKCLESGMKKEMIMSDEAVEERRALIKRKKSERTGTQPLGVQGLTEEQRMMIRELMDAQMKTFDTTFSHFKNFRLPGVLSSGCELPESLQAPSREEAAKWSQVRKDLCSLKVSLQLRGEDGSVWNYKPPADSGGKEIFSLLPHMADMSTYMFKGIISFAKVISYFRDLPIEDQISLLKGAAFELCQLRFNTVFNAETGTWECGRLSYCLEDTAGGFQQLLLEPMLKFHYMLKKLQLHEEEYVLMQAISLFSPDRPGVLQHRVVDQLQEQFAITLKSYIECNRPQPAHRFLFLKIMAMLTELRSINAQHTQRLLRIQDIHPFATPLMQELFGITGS
Method in brief: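 Transactivation was measured in HepG2 cells transfected with a luciferase reporter construct driven by human PXR cDNA. Luciferase activity was read by chemiluminescence and expressed as percent of the rifampin control.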

[2] = Metabolic stability in rat liver microsomes assessed as compound turnover after 30 mins; type: ADME, Microsome; conditions: read-out: Activity
[3] = Metabolic stability in human liver microsomes assessed as compound turnover after 30 mins; type: ADME, Microsome; conditions: read-out: Activity
[4] = molecular target: 11-beta-hydroxysteroid dehydrogenase 1 (Homo sapiens, UniProt P28845); experiment: Inhibition of FLAG-tagged full length human 11beta-HSD1 expressed in baculovirus-infected Trichoplusia ni Hi5 cells assessed as reduction of [3H]cortisone to [3H]cortisol by scintillation proximity assay in presence of NADPH; type: cell-based, BTI-TN-5B1-4
Rattus norvegicus = experiment: Inhibition of 11beta-HSD1 in epididymal fat tissue of po dosed Sprague-Dawley rat assessed as reduction in [3H]cortisol production after 2 hrs by scintillation proximity assay; conditions: Adipose tissue
[5] = Clearance in rat at 0.5 mg/kg, iv and 2 mg/kg, po; type: ADME, organism-based; conditions: in vivo
Method in brief: (§1)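 Single-dose PK: intravenous dose 0.5 or 0.7 mg/kg (footnotes a, b), oral dose 2.0 mg/kg. Reported parameters are iv clearance (L/h/kg), Vdss (L/kg), oral AUC and % oral bioavailability.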

[6] = Clearance in cynomolgus monkey at 0.5 mg/kg, iv and 2 mg/kg, po; type: ADME, organism-based, Macaca fascicularis; conditions: in vivo; method in brief: as §1
[7] = AUC in rat at 2 mg/kg, po; type: ADME, organism-based; set-up: dose 2 mg/kg, route oral; conditions: plasma; method in brief: as §1
[8] = Fraction unbound in human serum by ultracentrifugation assay; type: ADME, cell-free
Method in brief: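 Human protein binding was measured with separation by ultracentrifugation and reported as fraction unbound.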

[9] = Volume of distribution at steady state in cynomolgus monkey at 0.5 mg/kg, iv and 2 mg/kg, po; type: ADME, organism-based, Macaca fascicularis; conditions: in vivo, read-out: Vdss; method in brief: as §1
Cynomolgus monkey = experiment: cells; conditions: Macaca fascicularis, Adipose tissue
[10] = Bioavailability in cynomolgus monkey at 0.5 mg/kg, iv and 2 mg/kg, po; type: ADME, organism-based, Macaca fascicularis; conditions: in vivo; method in brief: as §1
[11] = Bioavailability in rat at 0.5 mg/kg, iv and 2 mg/kg, po; type: ADME, organism-based; conditions: in vivo; method in brief: as §1
[12] = molecular target: 11-beta-hydroxysteroid dehydrogenase 1 (Rattus norvegicus, UniProt P16232); experiment: Inhibition of rat 11beta-HSD1
Method in brief: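 Biochemical assay using baculovirus-produced recombinant full-length rat 11β-HSD1 with NADPH as cofactor. Substrate is [3H]cortisone. The [3H]-cortisol formed is captured by anti-cortisol monoclonal antibody SPA beads and quantified by scintillation. IC50 is from dose-response curve fitting of at least duplicate samples.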

[13] = Tmax in po dosed Sprague-Dawley rat; type: ADME, organism-based; conditions: in vivo
[14] = Volume of distribution at steady state in rat at 0.5 mg/kg, iv and 2 mg/kg, po; type: ADME, organism-based; conditions: in vivo, read-out: Vdss; method in brief: as §1
[15] = AUC in cynomolgus monkey at 2 mg/kg, po; type: ADME, organism-based, Macaca fascicularis; set-up: dose 2 mg/kg, route oral; conditions: plasma; method in brief: as §1
[16] = Volume of distribution at steady state in rat at 0.7 mg/kg, iv and 2 mg/kg, po; type: ADME, organism-based; conditions: in vivo, read-out: Vdss; method in brief: as §1
[17] = Bioavailability in cynomolgus monkey at 0.5 mg/kg, iv and 2 mg/kg, po; conditions: in vivo
[18] = Bioavailability in rat at 0.7 mg/kg, iv and 2 mg/kg, po; type: ADME, organism-based; conditions: in vivo; method in brief: as §1
[19] = Clearance in cynomolgus monkey at 0.5 mg/kg, iv and 2 mg/kg, po; conditions: in vivo
[20] = Volume of distribution at steady state in cynomolgus monkey at 0.5 mg/kg, iv and 2 mg/kg, po; conditions: in vivo, read-out: Vdss
[21] = Clearance in rat at 0.7 mg/kg, iv and 2 mg/kg, po; type: ADME, organism-based; conditions: in vivo; method in brief: as §1

Sequence of 11-beta-hydroxysteroid dehydrogenase 1 (Homo sapiens, UniProt P28845) (P28845 whole entry): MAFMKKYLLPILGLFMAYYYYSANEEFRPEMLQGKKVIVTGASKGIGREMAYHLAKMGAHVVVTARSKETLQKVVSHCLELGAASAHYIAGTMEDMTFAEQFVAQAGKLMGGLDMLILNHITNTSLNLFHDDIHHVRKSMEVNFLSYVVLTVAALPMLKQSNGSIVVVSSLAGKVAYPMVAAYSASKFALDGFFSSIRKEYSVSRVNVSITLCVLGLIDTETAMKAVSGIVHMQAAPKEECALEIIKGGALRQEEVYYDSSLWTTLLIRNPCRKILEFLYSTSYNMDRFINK
Sequence of 11-beta-hydroxysteroid dehydrogenase 1 (Rattus norvegicus, UniProt P16232) (P16232 whole entry): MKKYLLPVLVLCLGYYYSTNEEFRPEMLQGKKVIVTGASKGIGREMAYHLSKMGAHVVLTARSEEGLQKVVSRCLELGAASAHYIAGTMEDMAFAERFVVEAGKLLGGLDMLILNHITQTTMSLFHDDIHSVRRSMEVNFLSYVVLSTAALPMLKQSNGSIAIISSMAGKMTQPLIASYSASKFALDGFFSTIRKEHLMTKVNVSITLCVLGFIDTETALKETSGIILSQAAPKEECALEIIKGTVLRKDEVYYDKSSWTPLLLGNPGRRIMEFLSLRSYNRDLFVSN

Row | SMILES | Activity [1] | metabolised at 0.5 h [2] | metabolised at 0.5 h [3] | IC50 (HeLa) | further results
1 | C[C@](O)(c1ccc(C(=O)N(C2CC2)[C@H]2CC[C@@H](c3cccnc3)CC2)cc1)C(F)(F)F | 38% | – | 94% | > 10 µM | IC50 [4]: 0.0016 µM
2 | C[C@](O)(c1ccc(C(=O)N(C2CC2)[C@H]2CC[C@@H](c3ccc(C#N)cc3)CC2)cc1)C(F)(F)F | 75% | – | 33% | > 10 µM | IC50 [4]: 0.0049 µM
3 | C[C@](O)(c1ccc(C(=O)N(C2CC2)[C@H]2CC[C@](C#N)(c3cccnc3)CC2)cc1)C(F)(F)F | < 5% | 35% | < 5% | > 10 µM | –
4 | C[C@](O)(c1ccc(C(=O)N(C2CC2)[C@H]2CC[C@](O)(C3CC3)CC2)cc1)C(F)(F)F | < 5% | 7.4% | < 5% | > 10 µM | ED50 (Rattus norvegicus): 10 mg/kg; clearance [5]: 0.24 L/h/kg; clearance [6]: 0.11 L/h/kg; AUC [7]: 8.9 µg·h/mL; fraction unbound [8]: 0.12; Vd [9]: 1.5 L/kg; IC50 (Cynomolgus monkey): 0.64 µM; bioavailability [10]: 43%; bioavailability [11]: 76%; IC50 [12]: 0.244 µM; Tmax [13]: 2 h; Vd [14]: 2.7 L/kg; AUC [15]: 4.7 µg·h/mL
5 | C[C@](O)(c1ccc(C(=O)N(C2CC2)[C@H]2CC[C@](O)(CC3CC3)CC2)cc1)C(F)(F)F | 5.9% | 43% | 10% | 2.8 µM | –
6 | C[C@](O)(c1ccc(C(=O)N(C2CC2)[C@H]2CC[C@@](C)(O)CC2)cc1)C(F)(F)F | < 5% | < 5% | < 5% | > 10 µM | –
7 | C[C@](O)(c1ccc(C(=O)N(C2CC2)[C@H]2CC[C@H](c3ccc(C#N)cc3)CC2)cc1)C(F)(F)F | 11% | – | < 5% | 1.1 µM | IC50 [4]: 0.00076 µM
8 | C[C@](O)(c1ccc(C(=O)N(C2CC2)[C@H]2CC[C@](C#N)(C3CC3)CC2)cc1)C(F)(F)F | < 5% | < 10% | < 10% | > 10 µM | Vd [16]: 2.2 L/kg; AUC [7]: 4.1 µg·h/mL; bioavailability [17]: 5%; bioavailability [18]: 40%; clearance [19]: 0.093 L/h/kg; AUC [15]: 1 µg·h/mL; Vd [20]: 1.9 L/kg; clearance [21]: 0.19 L/h/kg
9 | C[C@](O)(c1ccc(C(=O)N(C2CC2)[C@H]2CC[C@](C#N)(c3ccccc3)CC2)cc1)C(F)(F)F | < 5% | 6% | < 5% | > 10 µM | –
10 | C[C@](O)(c1ccc(C(=O)N(C2CC2)[C@H]2CC[C@H](c3cccnc3)CC2)cc1)C(F)(F)F | 2.2% | – | < 5% | 2.5 µM | IC50 [4]: 0.0017 µM
11 | C[C@](O)(c1ccc(C(=O)N(C2CC2)[C@H]2CC[C@H](c3ccccc3)CC2)cc1)C(F)(F)F | 31% | – | < 5% | > 10 µM | –
12 | CC(C)[C@]1(O)CC[C@@H](N(C(=O)c2ccc([C@](C)(O)C(F)(F)F)cc2)C2CC2)CC1 | < 3.4% | 69% | 10% | > 10 µM | –
13 | C[C@](O)(c1ccc(C(=O)N(C2CC2)[C@H]2CC[C@](C#N)(c3ccc(C#N)cc3)CC2)cc1)C(F)(F)F | < 5% | < 5% | 6.8% | > 10 µM | –

Continued, in another order:

Row | Activity [1] | metabolised at 0.5 h [2] | metabolised at 0.5 h [3] | SMILES | IC50 (HeLa) | further results
14 | < 5% | > 95% | 15% | C[C@](O)(c1ccc(C(=O)N(C2CC2)[C@H]2CC[C@@](O)(c3ccccc3)CC2)cc1)C(F)(F)F | > 10 µM | –
15 | 6.1% | < 5% | < 5% | C[C@](O)(c1ccc(C(=O)N(C2CC2)[C@H]2CC[C@](O)(c3ccccn3)CC2)cc1)C(F)(F)F | > 10 µM | –
16 | 6.3% | 95% | 6.9% | C[C@@](O)(c1ccc(C(=O)N(C2CC2)[C@H]2CC[C@@](C#N)(c3ccccn3)CC2)cc1)C(F)(F)F | > 10 µM | –
17 | < 5% | < 5% | < 5% | C[C@](O)(c1ccc(C(=O)N(C2CC2)[C@H]2CC[C@](O)(c3cccnc3)CC2)cc1)C(F)(F)F | > 10 µM | –
18 | < 5% | < 5% | < 5% | C[C@](O)(c1ccc(C(=O)N(C2CC2)[C@H]2CC[C@](O)(c3ccccc3)CC2)cc1)C(F)(F)F | 5.1 µM | –
19 | 7.6% | 14% | < 5% | C[C@@](O)(c1ccc(C(=O)N(C2CC2)[C@H]2CC[C@](C#N)(c3ccccn3)CC2)cc1)C(F)(F)F | > 10 µM | –
